Calls of active or inactive are those of the source. The rule behind the calls is not given here.
Experiments:
[1] = AUC in Sprague-Dawley rat brain at 2 mg/kg, po; type: ADME, organism-based
[2] = AUC in cynomolgus monkey plasma at 1 mg/kg, po; type: ADME, organism-based, Macaca fascicularis
[3] = molecular target: T1, Sphingosine 1-phosphate receptor 4 (Homo sapiens) (UniProt O95977); experiment: Agonist activity at S1P4 receptor (unknown origin) expressed in CHO cell membranes up to 10 uM after 30 mins by GTPgammaS binding assay; type: functional
T1 sequence (whole entry): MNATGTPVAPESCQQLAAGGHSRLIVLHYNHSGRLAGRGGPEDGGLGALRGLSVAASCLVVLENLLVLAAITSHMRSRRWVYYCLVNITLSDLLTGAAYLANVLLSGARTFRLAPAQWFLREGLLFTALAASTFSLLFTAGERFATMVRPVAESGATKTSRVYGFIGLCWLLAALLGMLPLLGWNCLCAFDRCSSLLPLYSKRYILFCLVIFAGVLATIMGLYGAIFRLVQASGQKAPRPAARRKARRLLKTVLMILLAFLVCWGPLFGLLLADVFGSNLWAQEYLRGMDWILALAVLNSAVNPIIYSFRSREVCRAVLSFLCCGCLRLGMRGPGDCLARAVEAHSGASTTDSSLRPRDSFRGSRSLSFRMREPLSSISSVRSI

[4] = Thiol reactivity by Alarm NMR assay
Rattus norvegicus [5] = experiment: Toxicity in Sprague-Dawley rat assessed as change in spleen weight at 10 to 100 mg/kg, po qd measured on day 14; type: organism-based; conditions: in vivo
[6] = Plasma concentration in Sprague-Dawley rat at 100 mg/kg, po measured 5 hrs post dose; type: ADME, organism-based
[7] = molecular target: T1, Sphingosine 1-phosphate receptor 4 (Homo sapiens); experiment: Displacement of [33P]S1P from S1P4 receptor (unknown origin) expressed in HEK cell membranes after 45 to 60 mins by scintillation counting based RLB method; conditions: HEK293
How it was run: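 Membranes from transiently transfected HEK cells overexpressing the S1P receptor, 5-10 µg per well, in 50 mM HEPES pH 7.4, 100 mM NaCl, 10 mM MgCl2, 0.1% fatty-acid-free BSA. [33P]S1P at 50 pM; non-specific binding with 1 µM cold S1P. Final DMSO 1 or 0.5%. Incubated 45-60 min at room temperature, then filtered and counted. IC50 from non-linear fit of percent inhibition.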

[8] = molecular target: Sphingosine 1-phosphate receptor 2 (Homo sapiens) (UniProt O95136); experiment: Displacement of [33P]S1P from S1P2 receptor (unknown origin) expressed in HEK cell membranes after 90 mins by scintillation counting based RLB method; conditions: HEK293
Sequence of Sphingosine 1-phosphate receptor 2 (Homo sapiens) (O95136 whole entry): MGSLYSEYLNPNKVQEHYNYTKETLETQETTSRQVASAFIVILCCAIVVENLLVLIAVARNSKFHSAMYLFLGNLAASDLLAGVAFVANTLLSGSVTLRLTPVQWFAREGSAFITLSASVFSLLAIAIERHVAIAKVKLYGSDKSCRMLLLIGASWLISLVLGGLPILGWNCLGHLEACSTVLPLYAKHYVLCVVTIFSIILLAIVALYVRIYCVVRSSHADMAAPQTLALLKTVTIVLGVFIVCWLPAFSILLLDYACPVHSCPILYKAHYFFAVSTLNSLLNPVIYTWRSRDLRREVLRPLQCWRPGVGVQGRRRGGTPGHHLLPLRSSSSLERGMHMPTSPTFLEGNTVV
How it was run: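 S1P2 in transiently transfected HEK cell membranes, 5-10 µg per well, in HEPES pH 7.4 buffer with NaCl, MgCl2 and 0.1% fatty-acid-free BSA. [33P]S1P at 50 pM; non-specific binding defined with 1 µM unlabelled S1P. Incubated 90 min at 4°C, then filtered and scintillation counted. IC50 from non-linear curve fit of percent inhibition.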

Rattus norvegicus [9] = experiment: Toxicity in female Sprague-Dawley rat assessed as weight loss at 100 mg/kg, po qd measured on day 8; type: organism-based; conditions: in vivo
Rattus norvegicus [10] = experiment: Toxicity in male Sprague-Dawley rat assessed as increase in liver weight at 100 mg/kg, po qd measured on day 14; type: organism-based; conditions: in vivo
Rattus norvegicus [11] = experiment: Toxicity in Sprague-Dawley rat assessed as change in thymus weight at 10 to 100 mg/kg, po qd measured on day 14; type: organism-based; conditions: in vivo
[12] = molecular target: 5-hydroxytryptamine receptor 2A (Homo sapiens) (UniProt P28223); experiment: Binding affinity to human recombinant 5HT2A receptor expressed in HEK293 cells; type: cell-based
Sequence of 5-hydroxytryptamine receptor 2A (Homo sapiens) (P28223 whole entry): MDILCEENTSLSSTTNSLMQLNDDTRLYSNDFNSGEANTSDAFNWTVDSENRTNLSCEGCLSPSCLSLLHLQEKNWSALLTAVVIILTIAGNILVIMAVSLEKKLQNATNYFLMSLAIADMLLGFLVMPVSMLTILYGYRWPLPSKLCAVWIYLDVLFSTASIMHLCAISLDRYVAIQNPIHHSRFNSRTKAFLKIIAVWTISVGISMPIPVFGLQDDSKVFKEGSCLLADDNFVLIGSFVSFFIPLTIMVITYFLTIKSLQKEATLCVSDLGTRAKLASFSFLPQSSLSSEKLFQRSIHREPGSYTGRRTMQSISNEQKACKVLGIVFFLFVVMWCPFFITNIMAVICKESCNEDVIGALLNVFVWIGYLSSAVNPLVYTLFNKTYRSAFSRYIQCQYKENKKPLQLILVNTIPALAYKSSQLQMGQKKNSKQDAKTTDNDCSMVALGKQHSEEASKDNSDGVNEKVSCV

[13] = Volume of distribution at steady state in Sprague-Dawley rat plasma at 1 mg/kg, iv; type: ADME, organism-based; conditions: read-out: Vdss
[14] = Half life in BALB/C mouse plasma at 2 mg/kg, po; type: ADME, organism-based

SMILES: O=C(O)C1CN(Cc2ccc(OCc3ccc(Cl)c(Cl)c3)cc2)C1
- AUC [1]: 3100 ng·h/mL
- AUC [2]: 5500 ng·h/mL
- Activity [3]: inactive
- Activity [4]: inactive
- Activity (Rattus norvegicus [5]): Non-toxic
- concentration at 5 h [6]: 15000 ng/mL
- Activity [7]: inactive
- Activity [8]: inactive
- Activity (Rattus norvegicus [9]): 22%
- Activity (Rattus norvegicus [10]): 20%
- Activity (Rattus norvegicus [11]): Non-toxic
- Activity [12]: 75%
- Vd [13]: 1.3 L/kg
- half-life [14]: 7.4 h

From ChEMBL document CHEMBL3739276, “Discovery of A-971432, An Orally Bioavailable Selective Sphingosine-1-Phosphate Receptor 5 (S1P5) Agonist for the Potential Treatment of Neurodegenerative Disorders” (J Med Chem, 2015)
